The source made the active and inactive calls. The rule behind the calls is not given here.
How the values were obtained:
Rattus norvegicus [1] = test: Estrogenic activity in uterus of ovariectomized Sprague-Dawley rat assessed as increase in uterus weight at 0.1 mg/kg, iv administered three times per week for 4 weeks on the first, second, and fifth days; type: functional, organism-based; design: dose 0.1 mg/kg
Method in brief: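 Female SD rats, 7 weeks old on arrival, were housed 4 weeks, weight-matched into groups, and bilaterally ovariectomized, with sham-operated controls. Conjugate was given iv at 0.1 mg/kg the day after surgery in 1% carboxymethyl cellulose plus 1% citrate buffer. Uterine weight was the read-out.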

Rattus norvegicus [2] = test: Estrogenic activity in bone of ovariectomized Sprague-Dawley rat assessed as increase in bone mass at 0.1 mg/kg, iv administered three times per week for 4 weeks on the first, second, and fifth days; type: functional, organism-based; design: dose 0.1 mg/kg
Method in brief: (§1)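 Female SD rats, 7 weeks old on arrival, were housed 4 weeks and assigned to groups matched for mean body weight. All except sham controls were bilaterally ovariectomized. The next day they received conjugate at 0.1 mg/kg iv in 1% carboxymethyl cellulose plus 1% citrate buffer. Bone effect was read as secondary-spongiosa bone volume of the left tibia and ash weight of the right femur.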

Rattus norvegicus [3] = test: Bisphosphonate activity in ovariectomized Sprague-Dawley rat assessed as suppression of Ca2+ ion release from bone at 0.1 mg/kg, iv administered three times per week for 4 weeks on the first, second, and fifth days; type: functional, organism-based; design: dose 0.1 mg/kg
Method in brief: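 In rats, bisphosphonate activity was measured as suppression of PTHrp-induced Ca2+ ion release from bone.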

[4] = molecular target: T1, Estrogen receptor (Rattus norvegicus) (UniProt P06211); test: Ratio of binding affinity of compound to estradiol at rat uterus estrogen receptor by competitive binding assay
T1 sequence (whole entry): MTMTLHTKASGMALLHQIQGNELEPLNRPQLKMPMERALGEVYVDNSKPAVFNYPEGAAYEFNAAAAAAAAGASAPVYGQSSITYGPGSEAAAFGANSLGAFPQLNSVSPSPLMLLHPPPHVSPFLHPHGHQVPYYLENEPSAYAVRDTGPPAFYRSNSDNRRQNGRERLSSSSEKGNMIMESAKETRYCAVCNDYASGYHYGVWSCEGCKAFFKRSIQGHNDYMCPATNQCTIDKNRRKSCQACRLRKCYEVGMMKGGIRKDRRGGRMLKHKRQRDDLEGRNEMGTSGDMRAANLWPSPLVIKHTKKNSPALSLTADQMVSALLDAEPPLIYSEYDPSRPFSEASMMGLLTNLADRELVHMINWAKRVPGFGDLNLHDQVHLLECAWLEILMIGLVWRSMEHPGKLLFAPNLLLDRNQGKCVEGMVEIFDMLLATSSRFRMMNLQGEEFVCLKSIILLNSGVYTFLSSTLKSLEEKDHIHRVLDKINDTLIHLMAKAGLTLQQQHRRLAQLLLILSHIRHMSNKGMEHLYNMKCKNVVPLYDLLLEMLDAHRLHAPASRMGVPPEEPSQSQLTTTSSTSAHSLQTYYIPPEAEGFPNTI

Rattus norvegicus [5] = test: Estrogenic activity in bone of ovariectomized Sprague-Dawley rat assessed as increase in bone mass at 0.1 mg/kg, iv administered three times per week for 4 weeks on the first, second, and fifth days co-administered with antiestrogen fulvaestrant; type: functional, organism-based; design: dose 0.1 mg/kg; method in brief: as §1

Row | SMILES | Activity (Rattus norvegicus [1]) | other results
1 | C[C@]12CC[C@@H]3c4ccc(OC(=O)NCCC(=O)NC(P(=O)(O)O)P(=O)(O)O)cc4CC[C@H]3[C@@H]1CC[C@@H]2O | inactive | Activity (Rattus norvegicus [2]): Active; Activity (Rattus norvegicus [3]): inactive; Ratio [4]: 2000; Activity (Rattus norvegicus [5]): inactive
2 | C[C@]12CC[C@@H]3c4ccc(OC(=O)CC(=O)NC(P(=O)(O)O)P(=O)(O)O)cc4CC[C@H]3[C@@H]1CC[C@@H]2O | inactive | 
3 | C[C@]12CC[C@@H]3c4ccc(O)cc4CC[C@H]3[C@@H]1CC[C@@H]2OC(=O)CCNC(=O)NC(P(=O)(O)O)P(=O)(O)O | inactive | 
4 | CC(C)(C(=O)NC(P(=O)(O)O)P(=O)(O)O)C(=O)O[C@H]1CC[C@H]2[C@@H]3CCc4cc(O)ccc4[C@H]3CC[C@]12C | inactive | 
5 | C[C@]12CC[C@@H]3c4ccc(O)cc4CC[C@H]3[C@@H]1CC[C@@H]2O | Active | Activity (Rattus norvegicus [2]): Active
6 | C[C@]12CC[C@@H]3c4ccc(O)cc4CC[C@H]3[C@@H]1CC[C@@H]2OC(=O)c1ccccc1C(=O)NC(P(=O)(O)O)P(=O)(O)O | inactive | 
7 | C[C@]12CC[C@@H]3c4ccc(O)cc4CC[C@H]3[C@@H]1CC[C@@H]2OC(=O)CC(=O)NC(P(=O)(O)O)P(=O)(O)O | inactive | 
